GSK3B inh – human GSK3beta kinase inhibition. P49841. GST-GSK3beta kinase, ADP-Glo luminescence, 60 min; active compounds read low. activity score (negative = inhibition), % at 10 µM. hit rate 0.038% among 300,000. AID 2097;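 active means more than half of replicate wells score below -50%, meaning over 50% inhibition versus plate controls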
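Assay system: GST-fused GSK3beta enzyme, cell-free / Medium: Tris pH 7.5 buffer with MgCl2, DTT, BSA, heparin / Also added: peptide substrate plus 25 µM ATP (final) / Compound: 10 µM single point / Timing: kinase reaction with compound 60 min at room temperature / Detection: ADP-Glo luminescence / Benchmarks: DMSO neutral wells and GW8510 at 20 µM as positive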
STK33 kinase inh – blocks human STK33 kinase activity; Q9BYT3; purified STK33, MBP phosphorylation, ADP-Glo luminescence; inhibition, % at 10 µM; hit rate 0.073% among 320,000;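 active means inhibition at or above 25%, using the most active replicate where run in duplicate; inactive means inhibition below 25%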
GSK3A inh – inhibitors of human GSK-3 alpha kinase; inhibition, % at 10 µM; hit rate 0.1% among 320,000; ADP-Glo luminescence, 60 min; P49840;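 active means more than half of replicates show inhibition above 20%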;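 further: GST-tagged GSK-3 alpha with peptide substrate and 25 µM ATP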
CDK5 inh – blocks human CDK5/p35 kinase activity | Recombinant CDK5/p35, ADP-Glo luminescence, 60 min | inhibition, % at 10 µM | hit rate 0.01% among 330,000 | AID 488839;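 active means highest replicate inhibition of at least 50% and at least 75% of replicates reaching 50%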
Target sequence (Q00535 whole entry, looked up): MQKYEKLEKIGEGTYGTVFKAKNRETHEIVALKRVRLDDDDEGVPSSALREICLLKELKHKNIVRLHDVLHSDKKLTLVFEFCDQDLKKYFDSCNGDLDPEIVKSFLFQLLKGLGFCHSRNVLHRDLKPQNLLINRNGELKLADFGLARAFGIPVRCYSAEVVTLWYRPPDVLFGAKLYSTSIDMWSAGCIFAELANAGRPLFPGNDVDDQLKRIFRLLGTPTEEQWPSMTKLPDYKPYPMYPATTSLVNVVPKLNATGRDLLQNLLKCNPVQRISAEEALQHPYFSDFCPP
Target sequence (Q15078 whole entry, looked up): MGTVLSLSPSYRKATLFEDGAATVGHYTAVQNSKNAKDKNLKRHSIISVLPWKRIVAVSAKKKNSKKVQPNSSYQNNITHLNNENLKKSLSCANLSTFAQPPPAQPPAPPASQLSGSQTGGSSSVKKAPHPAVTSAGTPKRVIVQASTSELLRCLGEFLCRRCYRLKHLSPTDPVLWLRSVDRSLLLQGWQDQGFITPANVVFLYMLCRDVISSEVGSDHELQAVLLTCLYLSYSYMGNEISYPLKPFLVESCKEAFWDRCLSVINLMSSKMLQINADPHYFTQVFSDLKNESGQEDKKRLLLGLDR
Hits are given with their value; . = inactive; / = no result shown. Rows were chosen to be rich in hits. Some 0.16% of all compounds tested hit in one or more screens of this group.

SMILES	GSK3B inh	STK33 kinase inh	GSK3A inh	CDK5 inh
CCCCCCCCCCCCCCCC[N+](C)(C)CCN(Cc1ccc(OC)cc1)c1ncccn1	/	43	.	.
c1cncc(C2Nc3ccccc3-c3nc4ccccc4n32)c1 (configuration not stated)	.	39	.	.
c1ccc2c(c1)NC(c1ccncc1)n1c-2nc2ccccc21 (configuration not stated)	.	.	.	.
CC(=O)Nc1ccc2c(c1)C(N1CC3CCC(CC3)C1)c1ccccc1-2 (configuration not stated)	/	/	/	.
Cc1ccnc(NC(=O)CCC(=O)N(CC(=O)NCc2ccccc2)Cc2cccs2)c1	.	.	51	.
CCSc1ccc2nnc(-c3cccs3)n2n1	-53	.	.	.
C=CC(=O)Nc1ccc(CN2C(=O)N(c3c(Cl)c(OC)cc(OC)c3Cl)Cc3cnc(NCCCCN(CC)CC)nc32)cc1	/	80	.	.
Cc1cc(C)c(C(N)=O)c(SCC(=O)c2cc(C)n(-c3cc(C)on3)c2C)n1	/	.	.	.
Cc1occc1C(=O)N/N=C/C=C/c1ccc(N(C)C)cc1	.	.	.	.
Cc1ccnc(NC(=O)CCC(=O)N(CC(=O)NCc2ccccc2)Cc2ccccc2)c1	.	.	.	.
Cc1cccc(CSc2ccc3nnc(-c4cccs4)n3n2)c1	.	.	/	.
COc1cc(/C=C2\CCC/C(=C\c3ccc(O)c(OC)c3)C2=O)ccc1O	.	.	.	.
Cc1c(C#N)c(O)[nH]c(=O)c1N=Nc1ccc(S(N)(=O)=O)cc1	-76	.	79	.
CCOC(=O)CSc1ccc2nnc(-c3ccncc3)n2n1	.	.	81	.
CC(C)CC1C(=O)N(Cc2cn(CC3CCCCC3)nn2)CCS(=O)(=O)N1Cc1ccc(-c2cccc(C#N)c2)cc1 (configuration not stated)	/	/	/	.
Cc1cnc(NC(=O)C2CC(=O)N(c3ccc4c(c3)OCCO4)C2)s1 (configuration not stated)	/	.	50	.
O=c1[nH]c(-c2ccccc2)ncc1OCc1ccccc1	/	/	/	.
CC(Sc1ccc2nnc(-c3ccc(F)cc3)n2n1)C(=O)O (configuration not stated)	.	.	51	.
Cc1nnc(NC(=O)C2CC(=O)N(c3ccc4c(c3)OCCO4)C2)s1 (configuration not stated)	/	.	.	.
CN(Cc1nc2c(s1)CCCC2)C(=O)CCc1nnc(-c2ccc3c(c2)OCO3)o1	.	.	58	.
Cc1ccc(CCNc2ncnc(Cl)c2N)cc1	/	/	/	.
CC(C)=CCc1c(O)ccc2c1OC(c1ccc(O)c(O)c1)CC2=O (configuration not stated)	-50	.	76	.
Nc1ncc(-c2ccccc2)c(-c2ccc(O)cc2O)n1	.	.	60	.
CC(=O)c1ccc2noc(-c3ccccc3)c2c1	.	.	.	.
COc1cc(/C=C2\Oc3cc(O)ccc3C2=O)ccc1O	.	.	63	.
SMILES	GSK3B inh	STK33 kinase inh	GSK3A inh	CDK5 inh
CCOC(=O)CNC(=O)CSc1ccc2nnc(-c3ccc(F)cc3)n2n1	.	.	.	.
O=c1c(Cl)c(O)ccn1C1OC(CO)C(O)C1O (configuration not stated)	/	/	/	.
COc1ccc2nc3n(c(=O)c2c1)-c1ccccc1C(=O)NC3Cc1ccccc1 (configuration not stated)	/	.	.	/
CN(C)/C=C/C(=O)c1ccc2noc(-c3ccccc3)c2c1	.	45	.	.
CCN(c1ccccc1)S(=O)(=O)c1cc(C(=O)NCC(c2ccc(OC)cc2)N(C)C)ccc1C (configuration not stated)	/	/	/	.
CCNC(=O)N(CC)C[C@H]1N[C@@](Cc2ccccc2)(C(=O)OC)[C@H]2C(=O)N(C)C(=O)[C@@H]12	/	.	.	.
CCOC(=O)CSc1ccc2nnc(-c3cccs3)n2n1	-61	.	61	.
c1cc2[nH]snc2c2nc(C3CC3)nc12	.	.	54	.
Cc1onc(-c2c(F)cccc2Cl)c1C(=O)Nc1cc(S(=O)(=O)N2CCCCC2)ccc1O	/	/	/	.
Nc1nc(NCCCN2CCOCC2)nc(Nc2cccc(Cl)c2)c1[N+](=O)[O-]	-77	.	78	.
C=CC[C@@H](CC(=O)N(CCO)Cc1ccccc1)C(=O)NC[C@H](OC(=O)[C@@H](CC=C)Cc1ccc(F)cc1)c1ccccc1	/	.	.	.
COc1ccc(/C=C\C(=O)O[C@@H]2C(O)C(O[C@@H]3OC(C)[C@H](O[C@@H]4OCC(O[C@H]5O[C@H](CO)[C@@H](O)C(O)C5O)C(O)C4O)C(O)C3O)[C@H](OC(=O)[C@]34CCC(C)(C)C[C@@H]3C3=CCC5[C@@]6(C)CC(O)C(O[C@@H]7OC(CO)C(O)[C@H](O)[C@H]7O)[C@@](C)(C(=O)O)C6CC[C@@]5(C)[C@]3(CO)CC4)O[C@H]2C)cc1 (some centres not stated)	/	.	.	.
Cc1ccc(-c2nnc3ccc(SC(C)C(=O)O)nn23)cc1 (configuration not stated)	.	.	.	.
CCSc1ccc2nnc(-c3ccc(F)cc3)n2n1	-76	.	82	.
CC(=O)Oc1ccc2c(c1)O/C(=C\c1ccncc1)C2=O	.	.	.	.
CCN1CCC(O)(/C=C/c2ccc(C(C)C)cc2)C(C(=O)/C=C/c2ccc(C(C)C)cc2)C1 (configuration not stated)	/	/	/	.
COC(=O)CSc1nc(N2CCOCC2)c2c(c1C#N)CCCC2	.	.	.	.
Cc1ccc(Nc2nc(NCCCN3CCOCC3)nc(N)c2[N+](=O)[O-])cc1	.	.	58	.
O=C1/C(=C/c2ccc(O)c(O)c2)Oc2cc(O)ccc21	/	46	.	.
CCN(CC)CCNC(=O)c1ccc(NC(=O)Cc2ccc(OC)c(S(=O)(=O)N3CCOCC3)c2)cc1	/	/	/	.
COc1cc2c(ccc3cc(OC)c(OC)c(O)c32)cc1O	.	35	.	81
N#CC1C(=O)NC(=O)C(C#N)C12CCCC(C(F)(F)F)C2 (configuration not stated)	/	/	/	.
Nc1nc(NCCCN2CCOCC2)nc(Nc2ccc(Cl)cc2)c1[N+](=O)[O-]	.	.	57	/
Cc1occc1C(=O)N/N=C/c1ccc(N(C)C)cc1	.	29	.	.
CCSc1nc(N2CCOCC2)c2c(c1C#N)CCCC2	.	31	.	.
O=C(CSc1ccc2nnc(-c3cccs3)n2n1)N1CCCC1	.	.	.	.
CCOC(=O)CC(=O)CSc1ccc2nnc(-c3ccccc3)n2n1	.	.	.	.

Assay outcomes from PubChem BioAssay.
